The values below come from ChEMBL document CHEMBL1759947, “Synthesis and evaluation of arylquinones as BACE1 inhibitors, β-amyloid peptide aggregation inhibitors, and destabilizers of preformed β-amyloid fibrils” (Bioorg Med Chem Lett, 2011).

The nature of series [1]: Induction of amyloid beta (25 to 35) disaggregation after 4 days by Thioflavin-T fluorescence assay. The essentials:
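Aβ(25–35) first held at 37 °C for 4 days to form fibrils, then exposed to quinone for another 4 days at 37 °C; remaining fibrils measured by thioflavin-T fluorescence (ex 448/em 483 nm) with ThT blank subtracted; IC50 derived.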

Series [2] concerns the target Beta-secretase 1 (Homo sapiens, UniProt P56817). As to the kind of experiment: Inhibition of human recombinant BACE1 preincubated after 1 hr by fluorescence assay.
Series [3] deals with SH-SY5Y. The series can be described thus: Cytotoxicity against human SH-SY5Y cells up to 20 uM for 24 hrs by MTT assay. The format is cell-based. The essentials:
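SH-SY5Y neuroblastoma cells; viability by mitochondrial reduction of MTT to formazan, reported as percent cell death at a single concentration.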
On the technique in general: Formazan colour is commonly taken as a measure of viable cells.

Series [4] in a line: Inhibition of amyloid beta (25 to 35) aggregation for 4 days by Thioflavin-T fluorescence assay. The essentials:
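Aβ(25–35) dissolved at 1 mM in PBS (stock), diluted, mixed with quinone and held at 37 °C for 4 days; aggregation read by thioflavin-T fluorescence (ex 448/em 483 nm) after subtracting a ThT blank; IC50 derived.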

Sequence of Beta-secretase 1 (P56817 whole entry): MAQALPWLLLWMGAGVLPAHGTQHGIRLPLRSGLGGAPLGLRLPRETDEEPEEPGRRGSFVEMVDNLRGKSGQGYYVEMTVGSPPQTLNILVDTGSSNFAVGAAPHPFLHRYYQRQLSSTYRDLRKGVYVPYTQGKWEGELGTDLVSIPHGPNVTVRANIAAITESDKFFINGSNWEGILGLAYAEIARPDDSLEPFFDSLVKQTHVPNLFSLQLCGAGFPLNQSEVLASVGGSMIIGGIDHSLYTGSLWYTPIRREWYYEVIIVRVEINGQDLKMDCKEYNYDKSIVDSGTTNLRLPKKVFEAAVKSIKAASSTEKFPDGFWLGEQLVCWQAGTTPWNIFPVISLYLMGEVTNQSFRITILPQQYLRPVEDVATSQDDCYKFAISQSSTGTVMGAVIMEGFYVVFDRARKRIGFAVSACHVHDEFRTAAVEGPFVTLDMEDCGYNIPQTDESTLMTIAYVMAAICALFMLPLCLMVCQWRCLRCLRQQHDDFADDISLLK

Regarding `Oc1cc(-c2ccccc2)c(O)cc1-c1ccccc1`, the IC50 in series [1] (read-out: IC50) was 14.3 µM; in series [2], 16 µM; in series [4] (read-out: IC50), over 50 µM. In addition, in series [3], the Activity entry is recorded as “Non-toxic”.

Consider `O=C1C=C(c2ccc(C(F)(F)F)cc2)C(=O)C=C1c1ccccc1`, for which the figures for the IC50 in series [1] (read-out: IC50), in series [2] and in series [4] (read-out: IC50) were 12.3 µM, 6.52 µM and 14.2 µM, respectively. Also, in series [3], the Activity result was “Non-toxic”.

Consider `O=C1C(c2ccc(O)cc2)=CC(=O)c2c(O)cccc21`, for which the IC50 result in series [1] was “Not Active”; in series [2] it was 16.1 µM; in series [4], “Not Active”. In series [3], the Activity result is on record as “Non-toxic”.

Consider `COc1cccc2c1C(=O)C(c1ccc(O)cc1)=CC2=O`, for which the IC50 in series [1] (read-out: IC50) worked out at 5.05 µM; in series [2], 10.3 µM; in series [4] (read-out: IC50) it was 16.6 µM. The Activity entry in series [3] was “Non-toxic”.

Turning to `CC(=O)Oc1cc(-c2ccc(C(F)(F)F)cc2)c(OC(C)=O)cc1-c1ccccc1`, the concentration for half-maximal inhibition (IC50) in series [1] (read-out: IC50) and in series [4] (read-out: IC50) was over 50 µM each time. Further, the Activity result in series [3] is given as “Non-toxic”.

On to `COc1ccc(-c2cc(OC(C)=O)c(-c3ccc(OC)cc3)cc2OC(C)=O)cc1`, for which the values for the IC50 in series [1] (read-out: IC50), in series [2] and in series [4] were over 50 µM, 23.9 µM and “Not Active”, respectively. Further, the Activity entry in series [3] is recorded as “Non-toxic”.

`O=C1C=C(c2ccccc2)C(=O)c2c(O)cccc21`: the IC50 entry in series [1] is “Not Active”; in series [2] it was 8.98 µM; in series [4] it was “Not Active”. The Activity entry in series [3] is recorded as “Non-toxic”.

`COc1ccc(C2=CC(=O)C=C(c3ccc(F)cc3)C2=O)cc1`: the Activity in series [3] was determined as 62.5%.

In series [3], `COc1ccc(C2=CC(=O)C(c3ccccc3)=CC2=O)cc1` displayed an Activity of 56.29%.

As for `COc1ccc(-c2cc(OC(C)=O)cc(-c3ccccc3)c2OC(C)=O)cc1`, the figures for the IC50 result in series [1], in series [2] and in series [4] were “Not Active”, 11.1 µM and “Not Active”, respectively. The Activity entry in series [3] is “Non-toxic”.

With `O=C1C=C(c2ccccc2)C(=O)C=C1c1ccccc1`, the Activity entry in series [3] is “Toxic”.

In series [3], `O=C1C=C(c2ccc(F)cc2)C(=O)C=C1c1ccccc1` had an Activity of 78.08%.

`COc1ccc(C2=CC(=O)C(c3ccc(F)cc3)=CC2=O)cc1` registered an Activity in series [3] of 66.22%.

Turning to `COc1ccc(C2=CC(=O)C(c3ccc(OC)cc3)=CC2=O)cc1`, the IC50 in series [1] (read-out: IC50) is 7.15 µM; in series [2], 23.3 µM; in series [4] (read-out: IC50) it was 6.37 µM. Besides, in series [3], the Activity result is given as “Non-toxic”.

Consider `O=C1C(c2ccccc2)=CC(=O)c2c(O)cccc21`, for which the IC50 result in series [1] is “Not Active”; in series [2] it was 12.6 µM; in series [4] it was “Not Active”. In addition, the Activity result in series [3] is recorded as “Non-toxic”.

`COc1ccc(-c2cc(O)cc(-c3ccccc3)c2O)cc1`: the IC50 in series [1] (read-out: IC50) amounted to 8.24 µM; in series [2], 9.1 µM; in series [4] (read-out: IC50), 17.8 µM. For the same compound, the Activity result in series [3] is “Non-toxic”.

`O=C1C=C(c2ccc(O)cc2)C(=O)c2ccccc21`: the results for the IC50 result in series [1], in series [2] and in series [4] were “Not Active”, 8.22 µM and “Not Active”, respectively. Further, the Activity entry in series [3] is given as “Non-toxic”.

On to `COc1ccc(C2=CC(=O)c3c(OC)cccc3C2=O)cc1`, for which the values for the IC50 entry in series [1], in series [2] and in series [4] (read-out: IC50) were “Not Active”, 11.2 µM and 22.6 µM, respectively. In addition, the Activity entry in series [3] was “Non-toxic”.

Consider `COc1ccc(C2=CC(=O)C=C(c3ccccc3)C2=O)cc1`, for which the IC50 in series [1] (read-out: IC50) came to 7.87 µM; in series [2], 13.4 µM; in series [4] (read-out: IC50) it was 9.56 µM. The Activity result in series [3] was “Non-toxic”.

Consider `COc1ccc(-c2cc(O)cc(-c3ccccc3)c2OC(C)=O)cc1`, for which the figures for the IC50 entry in series [1], in series [2] and in series [4] were “Not Active”, 11.3 µM and “Not Active”, respectively. For the same compound, the Activity entry in series [3] is on record as “Non-toxic”.

Turning to `CC(=O)Oc1cc(-c2ccccc2)c(OC(C)=O)c(-c2ccccc2)c1`, the IC50 entry was “Not Active” in series [1], 20 µM in series [2] and “Not Active” in series [4]. Moreover, the Activity entry in series [3] is on record as “Non-toxic”.

With `O=C1C=C(c2ccccc2)C(=O)C(c2ccccc2)=C1`, the IC50 in series [1] (read-out: IC50) was determined as 9 µM; in series [2] it was 11.4 µM; in series [4] (read-out: IC50), 9.28 µM. In addition, the Activity entry in series [3] is given as “Non-toxic”.

As to `O=C1C=C(c2ccccc2)C(=O)c2ccccc21`, the IC50 entry in series [1] is “Not Active”; in series [2], 9.33 µM; in series [4] it was “Not Active”. For the same compound, the Activity result in series [3] was “Non-toxic”.

Take `O=C1C=C(c2ccccc2)C(=O)C(c2ccc(C(F)(F)F)cc2)=C1`: the Activity in series [3] turned out to be 100%.

For orientation: IC50 means the concentration that gives 50% inhibition.
